Assay [1] addresses Serine/threonine-protein kinase D2 (Homo sapiens, UniProt Q9BZL6). Briefly: Inhibition of PKD2 (unknown origin).
The subject of assay [2] is 537-mel. In words: Antitumor activity against human 537-mel cells harboring PTEN null mutation xenografted in mouse assessed as tumor growth inhibition at 2.5 mg/kg, po. The assay is classed as functional. The settings on record: read-out: TGI. In short, it runs like this: (§1)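 Mice carrying human tumor xenografts dosed orally once daily for 21 consecutive days. Tumor volume measured by calipers as (L×W×W)/2. %TGI = 100×[1 − AUC(treatment/day)/AUC(vehicle/day)], using the area under the fitted growth curve relative to vehicle.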
On the technique in general: Xenograft models place foreign cells or tissue in a host animal.

The test system of assay [3] is NCI-H2122. Briefly: Antitumor activity against human NCI-H2122 cells xenografted in mouse assessed as tumor growth inhibition at 20 mg/kg, po administered once a day for 21 days in presence of 4-(2-(1H-indazol-4-yl)-6-((4-(methylsulfonyl)piperazin-1-yl)methyl)thieno[3,2-d]pyrimidin-4-yl)morpholine. The assay is classed as functional. The settings on record: NCI-H2122, 504 h, time 21 day, read-out: TGI. In a few lines: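 Mice bearing NCI-H2122 xenografts were given MEK inhibitor, PI3K inhibitor, or both, orally once daily for 21 consecutive days at the doses labeled. Caliper tumor volumes were calculated as (L×W×W)/2. %TGI was derived from the AUC of the fitted growth curve per day relative to vehicle.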

For assay [4], the system named is A2058. Briefly: Antitumor activity against human A2058 cells harboring BRAF V600E/PTEN L112Q/V175/TP53 V274F mutant xenografted in mouse assessed as tumor growth inhibition at 10 mg/kg, po. The assay is classed as functional. The settings on record: read-out: TGI. In short, it runs like this: as §1
The test system of assay [5] is NCI-H2122. In words: Antitumor activity against human NCI-H2122 cells harboring KRAS […]/LKB1 P281/TP53Q61L/C176Fl/CDKN2A mutant xenografted in mouse assessed as tumor growth inhibition at 10 mg/kg, po. The assay is classed as functional. The settings on record: read-out: TGI. In short, it runs like this: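 NCI-H2122 (KRAS G12C) NSCLC xenografts in mice were dosed orally once daily for 21 consecutive days. Tumor volume was measured with calipers as (L×W×W)/2, and body weight was tracked. %TGI was derived from the area under the fitted growth curve per day versus vehicle. Group means with SEM were reported.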

Assay [6] can be described thus: Antitumor activity against human A375.X1 cells xenografted in mouse assessed as tumor growth inhibition at 15 mg/kg, po administered every third day for 21 days in presence of 4-(2-(1H-indazol-4-yl)-6-((4-(methylsulfonyl)piperazin-1-yl)methyl)thieno[3,2-d]pyrimidin-4-yl)morpholine. It is filed as functional. The settings on record: A375.X1, 504 h, time 21 day, read-out: TGI. In a few lines: (§2)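 Human tumor xenografts in mice. Drugs given orally, as single agents or combined with the PI3K inhibitor. Schedules were daily (QD) or every third day (Q3D) over 21 days. Tumor volume was measured by caliper as (L×W×W)/2. %TGI = 100×[1 − AUC(treatment/d)/AUC(vehicle/d)] from fitted growth curves, with group means. Tumor lysates were immunoblotted for pS6.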

A short description of assay [7]: Antitumor activity against human A2058-X1 cells harboring BRAF V600E/PTEN L112Q/V175/TP53 V274F mutant xenografted in mouse assessed as tumor growth inhibition at 10 mg/kg, po. It is filed as functional. The conditions noted are these: A2058-X1, read-out: TGI. In a few lines:
(§3)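 Single-agent dose ranging in human tumor xenograft mice at 2.5, 5 or 10 mg/kg oral. Tumor volume was measured by caliper as (L×W×W)/2. %TGI = 100×[1 − AUC(treatment/d)/AUC(vehicle/d)] from the fitted growth curve per dose group, relative to vehicle.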

Assay [8] has as its target Focal adhesion kinase 1 (Homo sapiens, UniProt Q05397). In words: Inhibition of FAK (unknown origin).
In assay [9] the target is Testis-specific serine/threonine-protein kinase 1 (Homo sapiens, UniProt Q9BXA7). Briefly: Inhibition of TSSK1 (unknown origin).
Sequence of Testis-specific serine/threonine-protein kinase 1 (Q9BXA7 whole entry): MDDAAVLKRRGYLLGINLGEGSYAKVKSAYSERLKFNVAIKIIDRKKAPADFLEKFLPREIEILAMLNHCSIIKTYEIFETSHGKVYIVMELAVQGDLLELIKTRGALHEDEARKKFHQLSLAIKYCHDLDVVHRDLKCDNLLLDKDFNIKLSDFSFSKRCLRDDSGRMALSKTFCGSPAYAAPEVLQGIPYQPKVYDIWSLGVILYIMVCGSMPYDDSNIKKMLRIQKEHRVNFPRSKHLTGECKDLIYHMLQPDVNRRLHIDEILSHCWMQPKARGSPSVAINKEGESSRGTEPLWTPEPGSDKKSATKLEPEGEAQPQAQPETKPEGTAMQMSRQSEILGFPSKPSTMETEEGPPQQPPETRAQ
Assay [10] relates to HCT-116. In words: Antitumor activity against human HCT-116 cells harboring KRAS G13D/PIK3CA […]/CTNNB1 S45del/CDKN2A G23fs mutant xenografted in mouse assessed as tumor growth inhibition at 5 mg/kg, po. It is filed as functional. The conditions noted are these: read-out: TGI. In a few lines: as §3
Assay [11] concerns FaDu. In words: Antitumor activity against human FaDu cells harboring SMAD4 del/TP53 R248L/CDKN2A mutant xenografted in mouse assessed as tumor growth inhibition at 2.5 mg/kg, po. The assay is classed as functional. The conditions noted are these: read-out: TGI. In a few lines: as §3
Assay [12] concerns 888-mel. In words: Antiproliferative activity against human 888-mel cells assessed reduction in cell viability incubated for 4 days in presence of 4-(2-(1H-indazol-4-yl)-6-((4-(methylsulfonyl)piperazin-1-yl)methyl)thieno[3,2-d]pyrimidin-4-yl)morpholine by celltiter-glo assay. It is filed as functional. The conditions noted are these: time 4 day. In a few lines:
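4-day CellTiter-Glo viability read-out on melanoma lines, cells exposed to increasing concentrations of each inhibitor alone and in combination.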

The subject of assay [13] is EBC-1. Briefly: Antitumor activity against human EBC-1 cells harboring MET amp and EGFR G719S/L858R mutant xenografted in mouse assessed as tumor growth inhibition at 5 mg/kg, po. The assay is classed as functional. The settings on record: read-out: TGI. In short, it runs like this:
as §3

A short description of assay [14]: Antitumor activity against human A375.X1 cells harboring BRAF V600E/CDKN2A E61 mutant xenografted in mouse assessed as tumor growth inhibition at 5 mg/kg, po. The assay is classed as functional. The conditions noted are these: A375.X1, read-out: TGI. In a few lines: as §3
Assay [15] concerns CWR22R. Briefly: Antitumor activity against human 22Rv1 cells harboring PIK3CA Q546R/TP53 Q331R mutant xenografted in mouse assessed as tumor growth inhibition at 10 mg/kg, po. It is filed as functional. The conditions noted are these: read-out: TGI.
In assay [16] the test system is DLD-1. Briefly: Antitumor activity against human DLD-1 cells xenografted in mouse assessed as tumor growth inhibition at 10 mg/kg, po administered every third day for 21 days. The settings on record: DLD-1, 504 h, time 21 day, read-out: TGI. It is filed as functional. In short, it runs like this:
as §2

The subject of assay [17] is EBC-1. Briefly: Antitumor activity against human EBC-1 cells harboring MET amp and EGFR G719S/L858R mutant xenografted in mouse assessed as tumor growth inhibition at 10 mg/kg, po. The assay is classed as functional. The conditions noted are these: read-out: TGI. In short, it runs like this: as §3
Assay [18] concerns NCI-H460. In words: Antitumor activity against human NCI-H460 cells harboring KRAS Q61H/PIK3CA E545K/LKB1 Q37/CDKN2A mutant xenografted in mouse assessed as tumor growth inhibition at 5 mg/kg, po. It is filed as functional. The conditions noted are these: read-out: TGI. In a few lines:
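Human tumor xenografts in mice were dosed orally at the indicated mg/kg. Tumor volume was measured with calipers as (L×W×W)/2. %TGI = 100 × [1 − (AUC treatment/d)/(AUC vehicle/d)], using the area under the fitted tumor-growth curve per day for each dose group relative to vehicle.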

Assay [19] can be described thus: Antitumor activity against human A375.X1 cells xenografted in mouse assessed as tumor growth inhibition at 15 mg/kg, po administered every third day for 21 days. The assay is classed as functional. The conditions noted are these: A375.X1, 504 h, time 21 day, read-out: TGI. In a few lines:
as §2

In assay [20] the test system is A2058. Briefly: Antitumor activity against human A2058 cells xenografted in mouse assessed as effect on S6 phosphorylation at 5 mg/kg, po administered daily for 4 days and measured after 8 hrs. The assay is classed as functional, organism-based. The conditions noted are these: time 104.0 hrs.
Assay [21] concerns A2058. Briefly: Antitumor activity against human A2058 cells harboring BRAF V600E/PTEN deletion mutant xenografted in mouse assessed as suppression of ERK phosphorylation at 15 mg/kg, po administered every third day for 21 days and measured after 72 hrs post dose in presence of 4-(2-(1H-indazol-4-yl)-6-((4-(methylsulfonyl)piperazin-1-yl)methyl)thieno[3,2-d]pyrimidin-4-yl)morpholine by Western blot analysis. The conditions noted are these: time 576.0 hrs. The assay is classed as functional, organism-based.

The target of assay [22] is Mitogen-activated protein kinase 3 (Homo sapiens, UniProt P27361). Briefly: Inhibition of ERK1 (unknown origin).
Sequence of Mitogen-activated protein kinase 3 (P27361 whole entry): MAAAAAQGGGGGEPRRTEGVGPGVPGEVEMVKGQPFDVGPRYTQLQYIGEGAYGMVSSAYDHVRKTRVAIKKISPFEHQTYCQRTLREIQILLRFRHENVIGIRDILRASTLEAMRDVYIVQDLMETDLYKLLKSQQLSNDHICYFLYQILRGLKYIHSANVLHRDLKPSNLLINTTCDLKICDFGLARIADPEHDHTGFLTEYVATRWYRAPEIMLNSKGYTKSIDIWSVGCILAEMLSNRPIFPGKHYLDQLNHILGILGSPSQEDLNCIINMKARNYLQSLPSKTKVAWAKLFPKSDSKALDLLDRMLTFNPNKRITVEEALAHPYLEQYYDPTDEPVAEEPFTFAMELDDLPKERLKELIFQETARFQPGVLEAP

The IC50 is the concentration that inhibits the measured activity by half. A low value points to greater potency.

Each structure is given as a SMILES string. Calls of active or inactive are those of the source. The rule behind the calls is not given here.

Sequence of Focal adhesion kinase 1 (Q05397 whole entry): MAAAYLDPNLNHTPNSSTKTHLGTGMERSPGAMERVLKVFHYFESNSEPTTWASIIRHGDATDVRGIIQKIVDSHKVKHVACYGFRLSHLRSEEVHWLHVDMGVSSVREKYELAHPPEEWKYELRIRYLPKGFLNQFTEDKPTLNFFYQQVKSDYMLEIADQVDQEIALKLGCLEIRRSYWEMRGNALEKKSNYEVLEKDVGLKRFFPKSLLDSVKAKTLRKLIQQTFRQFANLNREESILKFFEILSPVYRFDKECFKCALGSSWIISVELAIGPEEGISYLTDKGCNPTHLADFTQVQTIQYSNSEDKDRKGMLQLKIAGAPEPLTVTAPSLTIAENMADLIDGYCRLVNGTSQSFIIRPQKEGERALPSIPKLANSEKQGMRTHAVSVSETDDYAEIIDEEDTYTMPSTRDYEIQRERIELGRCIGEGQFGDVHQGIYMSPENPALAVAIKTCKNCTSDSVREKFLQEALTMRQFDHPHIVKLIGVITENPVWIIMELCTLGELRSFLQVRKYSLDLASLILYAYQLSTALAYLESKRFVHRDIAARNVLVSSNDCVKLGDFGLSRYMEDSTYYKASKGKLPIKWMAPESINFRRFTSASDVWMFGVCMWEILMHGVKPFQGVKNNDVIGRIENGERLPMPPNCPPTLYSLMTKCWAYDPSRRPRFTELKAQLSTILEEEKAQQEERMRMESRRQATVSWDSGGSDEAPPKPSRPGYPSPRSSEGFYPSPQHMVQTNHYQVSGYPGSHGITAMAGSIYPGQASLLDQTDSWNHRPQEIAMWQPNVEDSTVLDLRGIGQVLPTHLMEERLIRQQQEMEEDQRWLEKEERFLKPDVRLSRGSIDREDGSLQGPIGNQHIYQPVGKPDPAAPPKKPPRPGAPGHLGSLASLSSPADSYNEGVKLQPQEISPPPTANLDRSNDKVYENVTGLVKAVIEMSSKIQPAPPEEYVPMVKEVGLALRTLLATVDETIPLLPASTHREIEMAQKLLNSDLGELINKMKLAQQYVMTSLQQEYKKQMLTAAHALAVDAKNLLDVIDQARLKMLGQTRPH
Sequence of Serine/threonine-protein kinase D2 (Q9BZL6 whole entry): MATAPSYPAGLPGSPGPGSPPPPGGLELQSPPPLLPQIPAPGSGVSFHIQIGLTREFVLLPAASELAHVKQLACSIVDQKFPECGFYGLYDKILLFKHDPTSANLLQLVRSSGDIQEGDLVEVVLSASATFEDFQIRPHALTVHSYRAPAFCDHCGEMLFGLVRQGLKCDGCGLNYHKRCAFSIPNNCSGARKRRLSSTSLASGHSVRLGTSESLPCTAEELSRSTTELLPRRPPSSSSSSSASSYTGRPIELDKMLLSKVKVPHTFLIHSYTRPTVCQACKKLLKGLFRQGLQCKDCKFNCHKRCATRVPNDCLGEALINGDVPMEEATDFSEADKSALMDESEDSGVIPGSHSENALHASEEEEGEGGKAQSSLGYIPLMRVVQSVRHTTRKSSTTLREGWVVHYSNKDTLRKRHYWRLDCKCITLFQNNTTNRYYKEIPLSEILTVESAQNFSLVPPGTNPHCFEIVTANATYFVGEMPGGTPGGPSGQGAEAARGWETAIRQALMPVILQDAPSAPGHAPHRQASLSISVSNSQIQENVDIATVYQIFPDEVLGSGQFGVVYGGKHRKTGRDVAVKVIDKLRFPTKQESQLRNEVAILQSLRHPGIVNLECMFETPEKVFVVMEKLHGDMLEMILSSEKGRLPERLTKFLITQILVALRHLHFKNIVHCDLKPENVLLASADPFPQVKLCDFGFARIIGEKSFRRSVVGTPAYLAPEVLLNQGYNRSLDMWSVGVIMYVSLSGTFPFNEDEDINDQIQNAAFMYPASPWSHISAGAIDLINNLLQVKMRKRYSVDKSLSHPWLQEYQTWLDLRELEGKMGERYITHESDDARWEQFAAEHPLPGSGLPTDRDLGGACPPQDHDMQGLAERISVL

Take `O=C(c1ccc(F)c(F)c1Nc1ccc(I)cc1F)N1CC(O)([C@@H]2CCCCN2)C1` [COBIMETINIB]: the half-maximal inhibitory concentration (IC50) in assay [1], in assay [8], in assay [9] and in [22] was > 10 µM in each case. Also, the inhibition in vivo at 2.5 mg/kg in [2] amounted to 69%; in assay [11], 4%. Also, in assay [3], the inhibition in vivo at 20 mg/kg was found to be 87%. The inhibition in vivo at 10 mg/kg in assay [4] is 47.3%; in assay [5], 80%; in [7] it was 61%; in assay [15], 82.5%; in assay [16], 18%; in [17], 40%. In addition, the inhibition in vivo at 15 mg/kg in assay [6] came to 122%; in assay [19], 75%. Besides, the inhibition in vivo at 5 mg/kg in assay [10] was determined as 68.7%; in assay [13], 7%; in assay [14] it was 106%; in assay [18], 34.5%. For the same molecule, the Activity in assay [12] turned out to be 60%. Further, the result in [20] and in [21] was Active.

The values above are taken from ChEMBL document CHEMBL5678805, “Intermittent administration of MEK inhibitor GDC-0973 plus PI3K inhibitor GDC-0941 triggers robust apoptosis and tumor growth inhibition” (Cancer Res, 2012).
